Source: ChEMBL document CHEMBL1131215, “Anhydrolide macrolides. 1. Synthesis and antibacterial activity of 2,3-anhydro-6-O-methyl 11,12-carbamate erythromycin A analogues” (1998)
Converted amounts (≈) assume the structure as drawn.

Columns and labels:
Type in all cases: functional
Haemophilus influenzae = assay: In vitro antibacterial activity against DILL strain of Haemophilus influenzae.
Outline: (§1)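 MIC determined by standard agar dilution; values in μg/mL.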

Staphylococcus aureus [1] = assay: In vitro antibacterial activity against 6538P strain of Staphylococcus aureus; outline: as §1
Streptococcus pneumoniae [2] = assay: In vitro antibacterial activity against 5649 strain of Streptococcus pneumoniae; outline: as §1
Streptococcus pneumoniae [3] = assay: In vitro antibacterial activity against 5979 strain of Streptococcus pneumoniae; outline: as §1
Streptococcus pneumoniae [4] = assay: In vitro antibacterial activity against ATCC 6303 strain of Streptococcus pneumoniae; outline: as §1
Streptococcus pyogenes [5] = assay: In vitro antibacterial activity against PIU 2548 strain of Streptococcus pyogenes; outline: as §1
Streptococcus pyogenes [6] = assay: In vitro antibacterial activity against 930 strain of Streptococcus pyogenes; outline: as §1
Staphylococcus aureus [7] = assay: In vitro antibacterial activity against A5177 strain of Staphylococcus aureus; outline: as §1
[8] = In vitro antibacterial activity against A-5278 strain of Staphylococcus aureus; outline: as §1
[9] = Streptococcus pneumoniae, ATCC 6303

Row | SMILES | MIC (Haemophilus influenzae) | MIC (Staphylococcus aureus [1]; Staphylococcus aureus) | MIC (Streptococcus pneumoniae [2]; Streptococcus pneumoniae) | MIC (Streptococcus pneumoniae [4]; [9]) | MIC (Streptococcus pyogenes [5]; Streptococcus pyogenes) | MIC (Streptococcus pyogenes [6]; Streptococcus pyogenes) | MIC (Staphylococcus aureus [7]; Staphylococcus aureus) | MIC ([8]; Staphylococcus aureus) | other results
1 | CC[C@H]1OC(=O)/C(C)=C/[C@H](C)[C@@H](O[C@@H]2O[C@H](C)C[C@H](N(C)C)[C@H]2O)[C@@](C)(OC)C[C@@H](C)C(=O)[C@H](C)[C@H]2N(CCCOc3cccc4cccnc34)C(=O)O[C@]12C | 8 µg/mL (≈ 10.2 µM) | 1.56 µg/mL (≈ 1.99 µM) | 2 µg/mL (≈ 2.56 µM) | < 0.004 µg/mL | 0.2 µg/mL (≈ 0.256 µM) |  |  |  | MIC (Streptococcus pneumoniae [3]): > 16 µg/mL
2 | CC[C@H]1OC(=O)/C(C)=C/[C@H](C)[C@@H](O[C@@H]2O[C@H](C)C[C@H](N(C)C)[C@H]2O)[C@@](C)(OC)C[C@@H](C)C(=O)[C@H](C)[C@H]2N(CCc3ccc(OCc4ccccc4)c(OCc4ccccc4)c3)C(=O)O[C@]12C |  |  | 4 µg/mL (≈ 4.38 µM) | 1 µg/mL (≈ 1.1 µM) |  |  |  |  | MIC (Streptococcus pneumoniae [3]): 8 µg/mL (≈ 8.76 µM)
3 | CC[C@H]1OC(=O)/C(C)=C/[C@H](C)[C@@H](O[C@@H]2O[C@H](C)C[C@H](N(C)C)[C@H]2O)[C@@](C)(OC)C[C@@H](C)C(=O)[C@H](C)[C@H]2N(CCNCc3ccccc3)C(=O)O[C@]12C | > 64 µg/mL | 6.2 µg/mL (≈ 8.49 µM) | 2 µg/mL (≈ 2.74 µM) | 0.03 µg/mL (≈ 0.0411 µM) | 3.1 µg/mL (≈ 4.25 µM) | 50 µg/mL (≈ 68.5 µM) |  |  | 
4 | CC[C@H]1OC(=O)/C(C)=C/[C@H](C)[C@@H](O[C@@H]2O[C@H](C)C[C@H](N(C)C)[C@H]2O)[C@@](C)(OC)C[C@@H](C)[C@@H]2NCCN3C(=O)O[C@@]1(C)[C@H]3[C@H]2C | > 64 µg/mL | 12.5 µg/mL (≈ 20 µM) | 2 µg/mL (≈ 3.21 µM) | 1 µg/mL (≈ 1.6 µM) | 1.56 µg/mL (≈ 2.5 µM) |  | 6.2 µg/mL (≈ 9.94 µM) |  | MIC (Streptococcus pneumoniae [3]): > 64 µg/mL
5 | CC[C@H]1OC(=O)/C(C)=C/[C@H](C)[C@@H](O[C@@H]2O[C@H](C)C[C@H](N(C)C)[C@H]2O)[C@@](C)(OC)C[C@@H](C)C(=O)[C@H](C)[C@H]2N(CCCOc3ccccc3)C(=O)O[C@]12C | 16 µg/mL (≈ 21.9 µM) | 0.39 µg/mL (≈ 0.534 µM) |  |  | 0.39 µg/mL (≈ 0.534 µM) | 25 µg/mL (≈ 34.2 µM) | 0.39 µg/mL (≈ 0.534 µM) | 50 µg/mL (≈ 68.4 µM) | 
6 | CC[C@H]1OC(=O)/C(C)=C/[C@H](C)[C@@H](O[C@@H]2O[C@H](C)C[C@H](N(C)C)[C@H]2O)[C@@](C)(OC)C[C@@H](C)C(=O)[C@H](C)[C@H]2N(CCCOc3ccc(Cl)cc3)C(=O)O[C@]12C |  | 0.78 µg/mL (≈ 1.02 µM) | 0.03 µg/mL (≈ 0.0392 µM) | < 0.004 µg/mL | 0.39 µg/mL (≈ 0.51 µM) | 12.5 µg/mL (≈ 16.3 µM) |  | 50 µg/mL (≈ 65.3 µM) | 
7 | CC[C@H]1OC(=O)/C(C)=C/[C@H](C)[C@@H](O[C@@H]2O[C@H](C)C[C@H](N(C)C)[C@H]2O)[C@@](C)(OC)C[C@@H](C)C(=O)/C(C)=C/[C@]1(C)OC(=O)OC |  | 25 µg/mL (≈ 40.9 µM) |  |  | 25 µg/mL (≈ 40.9 µM) | 50 µg/mL (≈ 81.7 µM) | 25 µg/mL (≈ 40.9 µM) |  | 
8 | CC[C@H]1OC(=O)/C(C)=C/[C@H](C)[C@@H](O[C@@H]2O[C@H](C)C[C@H](N(C)C)[C@H]2O)[C@@](C)(OC)C[C@@H](C)C(=O)/C(C)=C/[C@]1(C)OC(=O)NCCCOc1ccc2ccccc2c1 |  | 6.2 µg/mL (≈ 7.94 µM) |  |  | 6.2 µg/mL (≈ 7.94 µM) | 25 µg/mL (≈ 32 µM) | 3.1 µg/mL (≈ 3.97 µM) | 50 µg/mL (≈ 64 µM) | 
9 | CC[C@H]1OC(=O)/C(C)=C/[C@H](C)[C@@H](O[C@@H]2O[C@H](C)C[C@H](N(C)C)[C@H]2O)[C@@](C)(OC)C[C@@H](C)C(=O)[C@H](C)[C@H]2N(CCCCc3ccccc3)C(=O)O[C@]12C | 32 µg/mL (≈ 43.9 µM) | 0.39 µg/mL (≈ 0.535 µM) |  |  | 0.39 µg/mL (≈ 0.535 µM) | 12.5 µg/mL (≈ 17.1 µM) | 0.39 µg/mL (≈ 0.535 µM) | 50 µg/mL (≈ 68.6 µM) | 
10 | CC[C@H]1OC(=O)/C(C)=C/[C@H](C)[C@@H](O[C@@H]2O[C@H](C)C[C@H](N(C)C)[C@H]2O)[C@@](C)(OC)C[C@@H](C)C(=O)[C@H](C)[C@H]2N(CCCc3ccccc3)C(=O)O[C@]12C (stereo in doubt; 11) |  |  |  |  |  | 25 µg/mL (≈ 35 µM) |  |  | MIC (Staphylococcus aureus [1]): 25 µg/mL (≈ 35 µM); MIC (Staphylococcus aureus [7]): 25 µg/mL (≈ 35 µM); MIC (Streptococcus pyogenes [5]): 6.2 µg/mL (≈ 8.67 µM)
11 | CC[C@H]1OC(=O)/C(C)=C/[C@H](C)[C@@H](O[C@@H]2O[C@H](C)C[C@H](N(C)C)[C@H]2O)[C@@](C)(OC)C[C@@H](C)C(=O)[C@H](C)[C@H]2N(CCc3ccc(Oc4ccccc4)cc3)C(=O)O[C@]12C (stereo in doubt; 15) |  |  |  |  |  |  |  |  | MIC (Staphylococcus aureus [1]): 25 µg/mL (≈ 31.5 µM); MIC (Staphylococcus aureus [7]): 25 µg/mL (≈ 31.5 µM); MIC (Streptococcus pneumoniae [2]): 8 µg/mL (≈ 10.1 µM); MIC (Streptococcus pyogenes [6]): 6.2 µg/mL (≈ 7.82 µM); MIC (Streptococcus pneumoniae [4]): 4 µg/mL (≈ 5.04 µM); MIC (Streptococcus pyogenes [5]): 3.1 µg/mL (≈ 3.91 µM); MIC [8]: 12.5 µg/mL (≈ 15.8 µM)
